Source: ChEMBL document CHEMBL1155589, “Use of COMPARE analysis to discover new natural product drugs: isolation of camptothecin and 9-methoxycamptothecin from a new source” (J Nat Prod, 2000)
Converted amounts (≈) assume the structure as drawn.

Key:
Type in all cases: functional, organism-based
Saccharomyces cerevisiae [1] = assay: Growth inhibition of RAD52/topoisomerase 1 deficient Saccharomyces cerevisiae RS321N harbouring plasmid containing human topoisomerase 1 in galactose medium after 48 hrs
Procedure, shortened: (§1)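 Strains: RS321N (rad52 top1) carrying a single-copy plasmid with human TOP1 under the GAL1 promoter; RS321NYCp50 (vector control, tested in galactose); RS322N (rad52). Cells diluted to OD600 0.01 in synthetic minimal medium with glucose or galactose. Compounds added in DMSO (final <1%). Incubated 48 h at 30 °C in a humidified chamber. Read as background-subtracted OD595. Growth decrease relative to drug-free wells, from concentration-response, gave IC50.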

Saccharomyces cerevisiae [2] = assay: Growth inhibition of RAD52/topoisomerase 1 deficient Saccharomyces cerevisiae RS321N harbouring plasmid containing human topoisomerase 1 in glucose medium after 48 hrs; procedure, shortened: as §1
Saccharomyces cerevisiae [3] = assay: Growth inhibition of Saccharomyces cerevisiae RS321N containing YCp50 vector plasmid after 48 hrs; procedure, shortened: as §1
Saccharomyces cerevisiae [4] = assay: Growth inhibition of RAD52 deficient Saccharomyces cerevisiae RS322 carrying pRAD52 in galactose medium after 48 hrs
Saccharomyces cerevisiae [5] = assay: Growth inhibition of RAD52/topoisomerase-1 deficient Saccharomyces cerevisiae RS321 in glucose medium after 48 hrs; procedure, shortened: as §1
Saccharomyces cerevisiae [6] = assay: Growth inhibition of RAD52 deficient Saccharomyces cerevisiae RS322 in glucose medium after 48 hrs; procedure, shortened: as §1
Saccharomyces cerevisiae [7] = assay: Growth inhibition of Saccharomyces cerevisiae expressing wild type erg6 in glucose medium after 48 hrs
Saccharomyces cerevisiae [8] = assay: Growth inhibition of RAD52 deficient Saccharomyces cerevisiae RS322 carrying pRAD52 in glucose medium after 48 hrs

With `CC[C@@]1(O)C(=O)OCc2c1cc1n(c2=O)Cc2cc3c(CN(C)C)c(O)ccc3nc2-1` [TOPOTECAN] the IC50 (Saccharomyces cerevisiae [1]) was 9.9 µg/mL (≈ 23.5 µM) and the IC50 (Saccharomyces cerevisiae [2]) was greater than 100 µg/mL.
With `CC[C@@]1(O)C(=O)OCc2c1cc1n(c2=O)Cc2cc3ccccc3nc2-1` [CAMPTOTHECIN] the IC50 (Saccharomyces cerevisiae [3]) was 0.16 µg/mL (≈ 0.459 µM), the IC50 (Saccharomyces cerevisiae [4]) was 0.18 µg/mL (≈ 0.517 µM) and the IC50 (Saccharomyces cerevisiae [5]) was greater than 100 µg/mL. The IC50 (Saccharomyces cerevisiae [6]) was 0.06 µg/mL (≈ 0.172 µM), the IC50 (Saccharomyces cerevisiae [1]) was 0.014 µg/mL (≈ 0.0402 µM) and the IC50 (Saccharomyces cerevisiae [2]) was greater than 100 µg/mL. For the same compound, the IC50 (Saccharomyces cerevisiae [7]) was greater than 100 µg/mL and the IC50 (Saccharomyces cerevisiae [8]) was greater than 100 µg/mL.
